Holding throughout (assay type): functional, cell-based
For data set [1], the target named is T1, ATP-dependent translocase ABCB1 (Mus musculus, UniProt P21447). Kind of data set: TP_TRANSPORTER: transcellular transport in mdr1a-expressing LLC-PK1 cells. Particulars: pig. In short, it runs like this: (§1)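 Polarized monolayers of LLC-PK1 pig kidney cells transfected with human MDR1, mouse mdr1a or mouse mdr1b cDNA, paired with wildtype LLC-PK1 monolayers. Directional transport across the monolayer was expressed as a transport ratio. The Pgp inhibitor PSC833 was used to test whether transport was Pgp-specific. Cyclosporin A served as the positive-control Pgp substrate.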
T1 sequence (P21447 whole entry): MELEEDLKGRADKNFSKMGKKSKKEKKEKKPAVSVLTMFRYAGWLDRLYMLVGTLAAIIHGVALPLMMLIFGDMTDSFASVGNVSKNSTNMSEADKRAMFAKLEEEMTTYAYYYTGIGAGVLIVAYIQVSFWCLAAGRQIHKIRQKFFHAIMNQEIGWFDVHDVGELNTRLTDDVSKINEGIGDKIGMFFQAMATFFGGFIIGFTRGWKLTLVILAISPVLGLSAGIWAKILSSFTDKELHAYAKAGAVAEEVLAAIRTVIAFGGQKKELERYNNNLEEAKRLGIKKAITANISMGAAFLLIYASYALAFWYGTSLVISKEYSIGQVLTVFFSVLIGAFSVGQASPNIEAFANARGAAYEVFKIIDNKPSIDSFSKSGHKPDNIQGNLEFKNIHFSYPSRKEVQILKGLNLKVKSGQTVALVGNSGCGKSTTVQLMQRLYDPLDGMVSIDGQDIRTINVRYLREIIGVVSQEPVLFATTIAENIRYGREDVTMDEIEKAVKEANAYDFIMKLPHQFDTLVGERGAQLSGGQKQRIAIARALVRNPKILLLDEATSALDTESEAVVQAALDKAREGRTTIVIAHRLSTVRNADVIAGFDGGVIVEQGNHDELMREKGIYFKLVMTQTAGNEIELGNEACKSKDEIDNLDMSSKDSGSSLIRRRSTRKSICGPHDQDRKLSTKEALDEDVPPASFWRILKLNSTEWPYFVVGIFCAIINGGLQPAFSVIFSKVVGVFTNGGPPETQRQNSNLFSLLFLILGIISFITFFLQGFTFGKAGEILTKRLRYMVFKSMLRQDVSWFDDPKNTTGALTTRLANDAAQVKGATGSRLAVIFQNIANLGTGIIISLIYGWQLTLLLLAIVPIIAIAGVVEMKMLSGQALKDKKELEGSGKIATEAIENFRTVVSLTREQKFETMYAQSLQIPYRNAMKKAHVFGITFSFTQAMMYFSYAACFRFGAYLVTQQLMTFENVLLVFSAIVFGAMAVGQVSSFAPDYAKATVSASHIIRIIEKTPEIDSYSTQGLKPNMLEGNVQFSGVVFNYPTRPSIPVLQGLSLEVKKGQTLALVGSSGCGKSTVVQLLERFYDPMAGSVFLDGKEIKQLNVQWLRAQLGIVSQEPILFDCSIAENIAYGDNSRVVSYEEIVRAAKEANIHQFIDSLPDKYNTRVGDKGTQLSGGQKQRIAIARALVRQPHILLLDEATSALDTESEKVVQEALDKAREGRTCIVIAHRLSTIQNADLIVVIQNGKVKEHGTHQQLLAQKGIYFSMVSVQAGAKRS

Data set [2] concerns the target T2, ATP-dependent translocase ABCB1 (Homo sapiens, UniProt P08183). Kind of data set: TP_TRANSPORTER: transcellular transport in MDR1-expressing LLC-PK1 cells. To be noted: pig. Put shortly:
as §1

The target in data set [3] is ATP-binding cassette sub-family C member 2 (Homo sapiens, UniProt Q92887). Kind of data set: TP_TRANSPORTER: transcellular transport in MRP2-expressing MDCKII cells. To be noted: dog, mdck-ii. In short, it runs like this: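 Directional transcellular transport was measured across polarized MDCKII monolayers transfected with human MRP2 cDNA and compared with wildtype MDCKII cells. Vinblastine served as the reference MRP2 substrate. The read-out was the transport ratio (TR).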
Chain of ATP-binding cassette sub-family C member 2 (Q92887 whole entry): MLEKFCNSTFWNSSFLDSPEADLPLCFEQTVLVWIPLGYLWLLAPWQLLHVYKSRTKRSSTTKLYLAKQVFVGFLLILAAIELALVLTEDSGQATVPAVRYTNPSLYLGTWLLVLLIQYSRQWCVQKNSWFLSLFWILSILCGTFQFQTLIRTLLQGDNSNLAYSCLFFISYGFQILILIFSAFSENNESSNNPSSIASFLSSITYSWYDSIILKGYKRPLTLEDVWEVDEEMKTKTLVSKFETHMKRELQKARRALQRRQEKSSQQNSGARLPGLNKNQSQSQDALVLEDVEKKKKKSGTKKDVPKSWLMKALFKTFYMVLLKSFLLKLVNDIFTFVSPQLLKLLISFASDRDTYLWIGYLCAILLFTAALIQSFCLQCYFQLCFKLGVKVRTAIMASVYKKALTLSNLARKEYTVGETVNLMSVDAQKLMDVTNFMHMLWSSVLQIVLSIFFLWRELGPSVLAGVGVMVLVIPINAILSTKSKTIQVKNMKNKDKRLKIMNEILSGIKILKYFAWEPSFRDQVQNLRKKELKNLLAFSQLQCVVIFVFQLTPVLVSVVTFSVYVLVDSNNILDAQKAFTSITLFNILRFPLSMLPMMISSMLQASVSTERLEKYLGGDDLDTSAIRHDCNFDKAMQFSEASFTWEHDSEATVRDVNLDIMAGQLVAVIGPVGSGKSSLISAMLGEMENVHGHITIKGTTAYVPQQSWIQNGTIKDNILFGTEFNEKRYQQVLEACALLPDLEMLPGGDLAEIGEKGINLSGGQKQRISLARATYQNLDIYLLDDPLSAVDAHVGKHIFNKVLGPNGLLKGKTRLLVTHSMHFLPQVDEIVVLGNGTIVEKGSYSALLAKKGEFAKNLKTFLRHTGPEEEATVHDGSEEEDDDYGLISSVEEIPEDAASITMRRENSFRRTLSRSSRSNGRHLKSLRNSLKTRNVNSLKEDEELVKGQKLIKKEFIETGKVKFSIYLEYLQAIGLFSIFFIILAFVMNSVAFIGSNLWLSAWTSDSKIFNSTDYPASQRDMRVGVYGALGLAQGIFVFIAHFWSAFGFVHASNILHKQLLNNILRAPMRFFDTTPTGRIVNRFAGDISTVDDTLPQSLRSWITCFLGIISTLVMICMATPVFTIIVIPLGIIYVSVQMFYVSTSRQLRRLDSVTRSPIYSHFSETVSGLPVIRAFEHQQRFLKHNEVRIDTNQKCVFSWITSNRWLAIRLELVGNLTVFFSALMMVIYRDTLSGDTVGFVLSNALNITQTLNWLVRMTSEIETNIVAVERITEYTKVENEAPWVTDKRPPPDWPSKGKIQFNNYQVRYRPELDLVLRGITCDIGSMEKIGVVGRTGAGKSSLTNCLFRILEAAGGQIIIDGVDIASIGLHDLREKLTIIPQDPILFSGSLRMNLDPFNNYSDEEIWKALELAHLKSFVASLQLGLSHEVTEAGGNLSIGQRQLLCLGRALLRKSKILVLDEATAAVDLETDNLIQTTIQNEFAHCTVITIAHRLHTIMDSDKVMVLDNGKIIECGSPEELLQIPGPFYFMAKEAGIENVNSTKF

Data set [4] addresses ATP-dependent translocase ABCB1 (Mus musculus, UniProt P06795). Kind of data set: TP_TRANSPORTER: transcellular transport in mdr1b-expressing LLC-PK1 cells. Particulars: pig. In short, it runs like this:
as §1

The target in data set [5] is T2, ATP-dependent translocase ABCB1. Kind of data set: TP_TRANSPORTER: inhibition of cyclosporin A transcellular transport by tariquidar at a concentration of 0.2uM in MDR1-expressing MDCKII cells. To be noted: dog, mdck-ii.
Data set [6] shares this target. Kind of data set: TP_TRANSPORTER: inhibition of cyclosporin A transcellular transport by carbamazapine 224 uM in MDR1-expressing LLC-PK1 cells. To be noted: pig, llc-pk1, 224 µM.
For data set [7], the target named is T1, ATP-dependent translocase ABCB1. Kind of data set: TP_TRANSPORTER: inhibition of cyclosporin A transcellular transport by carbamazepine at a concentration of 224uM in mdr1a-expressing LLC-PK1 cells. To be noted: pig, llc-pk1, 224 µM.
The target in data set [8] is T2, ATP-dependent translocase ABCB1. Kind of data set: TP_TRANSPORTER: inhibition of cyclosporin A transcellular transport by PSC833 at a concentration of 30uM in MDR1-expressing MDCKII cells. Particulars: dog, mdck-ii.
Data set [9] addresses T1, ATP-dependent translocase ABCB1. Kind of data set: TP_TRANSPORTER: inhibition of levetiracetam transcellular transport by PSC833 at a concentration of 30uM in mdr1a-expressing LLC-PK1 cells. Particulars: pig, llc-pk1, 30 µM.
Data set [10] has the same target. Kind of data set: TP_TRANSPORTER: inhibition of phenytoin transcellular transport by PSC833 at a concentration of 30uM in mdr1a-expressing LLC-PK1 cells. Particulars: pig, llc-pk1, 30 µM.
Data set [11] shares this target. Kind of data set: TP_TRANSPORTER: inhibition of cyclosporin A transcellular transport by PSC833 at a concentration of 30uM in mdr1a-expressing LLC-PK1 cells. To be noted: pig, llc-pk1, 30 µM.

Chain of ATP-dependent translocase ABCB1 (Mus musculus, UniProt P06795) (P06795 whole entry): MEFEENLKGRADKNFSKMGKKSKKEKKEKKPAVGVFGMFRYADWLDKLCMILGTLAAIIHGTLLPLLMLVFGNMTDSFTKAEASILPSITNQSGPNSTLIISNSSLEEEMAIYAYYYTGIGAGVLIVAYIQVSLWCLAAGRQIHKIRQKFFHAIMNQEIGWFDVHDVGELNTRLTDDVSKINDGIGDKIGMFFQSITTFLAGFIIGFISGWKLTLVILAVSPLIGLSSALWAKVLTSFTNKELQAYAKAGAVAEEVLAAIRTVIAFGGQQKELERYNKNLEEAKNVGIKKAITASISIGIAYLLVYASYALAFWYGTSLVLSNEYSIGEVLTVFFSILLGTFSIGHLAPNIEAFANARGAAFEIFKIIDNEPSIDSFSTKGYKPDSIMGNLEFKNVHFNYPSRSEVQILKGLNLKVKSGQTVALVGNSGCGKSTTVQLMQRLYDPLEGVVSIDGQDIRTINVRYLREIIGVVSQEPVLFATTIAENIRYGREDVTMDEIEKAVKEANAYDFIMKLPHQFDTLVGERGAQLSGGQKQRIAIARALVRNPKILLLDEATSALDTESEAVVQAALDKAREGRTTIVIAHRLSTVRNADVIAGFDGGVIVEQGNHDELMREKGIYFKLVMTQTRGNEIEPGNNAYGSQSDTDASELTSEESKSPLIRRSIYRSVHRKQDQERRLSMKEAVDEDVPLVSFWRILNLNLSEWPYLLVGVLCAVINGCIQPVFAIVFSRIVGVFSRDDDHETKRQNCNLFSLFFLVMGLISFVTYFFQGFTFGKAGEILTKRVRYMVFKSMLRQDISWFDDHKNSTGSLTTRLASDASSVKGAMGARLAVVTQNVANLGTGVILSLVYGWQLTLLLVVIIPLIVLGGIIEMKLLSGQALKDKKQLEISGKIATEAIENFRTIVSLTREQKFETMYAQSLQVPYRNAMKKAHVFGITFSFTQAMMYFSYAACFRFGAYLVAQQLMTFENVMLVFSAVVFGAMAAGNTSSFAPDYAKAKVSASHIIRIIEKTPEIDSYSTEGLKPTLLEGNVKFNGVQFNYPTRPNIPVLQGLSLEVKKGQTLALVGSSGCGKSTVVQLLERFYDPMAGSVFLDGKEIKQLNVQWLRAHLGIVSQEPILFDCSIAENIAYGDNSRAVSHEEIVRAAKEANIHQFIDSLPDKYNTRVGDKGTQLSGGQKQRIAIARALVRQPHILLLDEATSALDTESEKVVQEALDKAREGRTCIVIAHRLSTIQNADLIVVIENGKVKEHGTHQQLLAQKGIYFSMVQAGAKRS

Turning to `CC[C@@H](C(N)=O)N1CCCC1=O`, the Activity result in data set [1] is “substrate [+]”; in data set [2], “is not a substrate [-]”; in data set [3], “is not a substrate [-]”; in [4], “is not a substrate [-]”.

Regarding `COc1cc2c(cc1OC)CN(CCc1ccc(NC(=O)c3cc(OC)c(OC)cc3NC(=O)c3cnc4ccccc4c3)cc1)CC2`, the Activity result in data set [5] is “inhibitor [+]”.

In the case of `NC(=O)N1c2ccccc2C=Cc2ccccc21` [CARBAMAZEPINE], the Activity entry in [6] was “is not a inhibitor [-]”; in [1] it was “is not a substrate [-]”; in data set [7], “is not an inhibitor [-]”; in [2] it was “is not a substrate [-]”; in [4] it was “is not a substrate [-]”.

Regarding `O=C1NC(=O)C(c2ccccc2)(c2ccccc2)N1` [PHENYTOIN], the Activity entry in [1] is “substrate [+]”; in data set [2], “is not a substrate [-]”; in [3] it was “substrate [+]”; in data set [4], “is not a substrate [-]”.

`C/C=C/C[C@@H](C)C(=O)[C@H]1C(=O)N[C@@H](C(C)C)C(=O)N(C)CC(=O)N(C)[C@@H](CC(C)C)C(=O)N[C@@H](C(C)C)C(=O)N(C)[C@@H](CC(C)C)C(=O)N[C@@H](C)C(=O)N[C@H](C)C(=O)N(C)[C@@H](CC(C)C)C(=O)N(C)[C@@H](CC(C)C)C(=O)N(C)[C@@H](C(C)C)C(=O)N1C` [VALSPODAR]: the Activity result in [8], in [9], in data set [10] and in data set [11] was “inhibitor [+]” in each case.

With `CC[C@]1(O)C[C@@H]2CN(CCc3c([nH]c4ccccc34)[C@@](C(=O)OC)(c3cc4c(cc3OC)N(C)[C@H]3[C@@](O)(C(=O)OC)[C@H](OC(C)=O)[C@]5(CC)C=CCN6CC[C@]43[C@@H]65)C2)C1` [VINBLASTINE], in data set [3], the Activity result was “substrate [+]”.

The values above are taken from ChEMBL document CHEMBL2074217, “Differences in the transport of the antiepileptic drugs phenytoin, levetiracetam and carbamazepine by human and mouse P-glycoprotein” (Neuropharmacology, 2006).
